Test results from ChEMBL document CHEMBL5338796, “Discovery of a Selective and Orally Bioavailable FGFR2 Degrader for Treating Gastric Cancer” (J Med Chem, 2023).
The source made the active and inactive calls. The rule behind the calls is not given here.

Columns and labels:
BaF3 = assay: Antiproliferative activity against mouse BaF3 cells expressing Tel-FGFR1 assessed as cell growth inhibition measured after 72 hrs by celltiter-glo reagent based assay; format: functional; details: BaF3, 72 h
Outline: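 Ba/F3 cells stably expressing cytoplasmic TEL-FGFR1, -2, -3 or -4 fusions were treated in 96-well format, final DMSO 0.1%, for 72 h. Viability read by CellTiter-Glo luminescence after 10 min at room temperature. Inhibition calculated from blank- and control-corrected RLU; IC50 from 4-parameter concentration–response fit.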

[1] = molecular target: T1, Protein cereblon/Fibroblast growth factor receptor 2 (Homo sapiens, UniProt P21802+Q96SW2); assay: PROTAC activity at CRBN/FGFR2 in human KATO III stomach cancer cell line assessed as FGFR2 degradation by measuring FGFR2 expression level at 0.5 to 100 nM measured for 6 hrs by Western blotting analysis; format: cell-based; details: dose 0.5-100 nM
Outline: (§1)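 KATO III cells treated 6 h across 0.5–10,000 nM (DMSO stock, final DMSO below 0.5%); FGFR2 immunoblotted, quantified as FGFR2/β-actin ratio normalized to DMSO-treated cells, three independent biological experiments; DC50 and Dmax derived from the curve.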

[2] = Oral bioavailability in mice at 20 mg/kg measured at 0.25 to 24 hrs by LC-MS/MS analysis; details: mouse, in vivo
[3] = Half life in Sprague-Dawley rat at 20 mg/kg, po measured at 0.25 to 24 hrs by LC-MS/MS analysis; format: ADME, organism-based; details: in vivo, time 0.25-24 hrs
Outline: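 Male Sprague Dawley rats, single dose i.v. 3 mg/kg or p.o. 20 mg/kg in 10% Solutol, 85% (10% HP-β-CD in saline), 5% DMSO, pH adjusted to 9–10.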

[4] = molecular target: Fibroblast growth factor receptor 2 (Homo sapiens) (UniProt P21802); assay: Inhibition of partial length human FGFR2 at 1000 nM by KINOMEscan analysis relative to control
Sequence of Fibroblast growth factor receptor 2 (Homo sapiens) (P21802 22-821 limits assumed): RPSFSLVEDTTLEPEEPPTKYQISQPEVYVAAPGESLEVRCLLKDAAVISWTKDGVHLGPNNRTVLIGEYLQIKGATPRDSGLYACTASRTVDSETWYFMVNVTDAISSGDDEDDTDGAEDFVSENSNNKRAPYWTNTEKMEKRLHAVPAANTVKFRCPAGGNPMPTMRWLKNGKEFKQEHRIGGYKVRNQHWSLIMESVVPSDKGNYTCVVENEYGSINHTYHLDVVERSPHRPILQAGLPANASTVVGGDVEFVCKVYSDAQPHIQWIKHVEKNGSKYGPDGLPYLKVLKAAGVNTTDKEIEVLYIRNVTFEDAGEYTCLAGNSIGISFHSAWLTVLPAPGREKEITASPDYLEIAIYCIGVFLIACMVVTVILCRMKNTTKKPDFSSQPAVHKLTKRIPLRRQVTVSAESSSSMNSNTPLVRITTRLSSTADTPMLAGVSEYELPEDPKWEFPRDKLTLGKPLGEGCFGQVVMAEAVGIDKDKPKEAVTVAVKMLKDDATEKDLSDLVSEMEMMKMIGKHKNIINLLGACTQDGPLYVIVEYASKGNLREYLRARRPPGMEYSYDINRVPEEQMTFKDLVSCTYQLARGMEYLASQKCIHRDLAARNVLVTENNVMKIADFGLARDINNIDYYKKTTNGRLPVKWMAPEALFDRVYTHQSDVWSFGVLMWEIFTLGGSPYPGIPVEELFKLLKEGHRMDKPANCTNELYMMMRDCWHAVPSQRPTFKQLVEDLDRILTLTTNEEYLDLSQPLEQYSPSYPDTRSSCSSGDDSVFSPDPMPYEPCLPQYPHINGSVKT
Outline: (§2)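 97-kinase scanEDGE panel screened at 1000 nM; results reported as % Ctrl, lower values meaning stronger inhibition.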

[5] = Volume of distribution at steady state in mice at 3 mg/kg, iv measured at 0.083 to 24 hrs by LC-MS/MS analysis; details: mouse, in vivo, read-out: Vdss
[6] = Toxicity in ICR mouse assessed as change in kidney weight at 20 mg/kg, po measured for 30 days; format: organism-based; details: in vivo, 720 h, time 30 day
Outline: (§3)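 ICR mice (n = 6) were dosed orally at 20 mg/kg/day for 30 days, alongside vehicle-treated controls. Mortality and clinical signs were checked daily. At the end, body and organ weights were recorded. Heart, liver, spleen, lung and kidney were examined by hematoxylin and eosin staining.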

[7] = molecular target: T1, Protein cereblon/Fibroblast growth factor receptor 2; assay: PROTAC activity at CRBN/FGFR2 in human KATO III stomach cancer cell line assessed as FGFR2 degradation by measuring FGFR2 expression level measured for 6 hrs by Western blotting analysis; format: cell-based; outline: as §1
[8] = molecular target: Fibroblast growth factor receptor 3 (Homo sapiens) (UniProt P22607); assay: Inhibition of partial length human FGFR3 at 1000 nM by KINOMEscan analysis relative to control; outline: as §2
Sequence of Fibroblast growth factor receptor 3 (Homo sapiens) (P22607 23-806 limits assumed): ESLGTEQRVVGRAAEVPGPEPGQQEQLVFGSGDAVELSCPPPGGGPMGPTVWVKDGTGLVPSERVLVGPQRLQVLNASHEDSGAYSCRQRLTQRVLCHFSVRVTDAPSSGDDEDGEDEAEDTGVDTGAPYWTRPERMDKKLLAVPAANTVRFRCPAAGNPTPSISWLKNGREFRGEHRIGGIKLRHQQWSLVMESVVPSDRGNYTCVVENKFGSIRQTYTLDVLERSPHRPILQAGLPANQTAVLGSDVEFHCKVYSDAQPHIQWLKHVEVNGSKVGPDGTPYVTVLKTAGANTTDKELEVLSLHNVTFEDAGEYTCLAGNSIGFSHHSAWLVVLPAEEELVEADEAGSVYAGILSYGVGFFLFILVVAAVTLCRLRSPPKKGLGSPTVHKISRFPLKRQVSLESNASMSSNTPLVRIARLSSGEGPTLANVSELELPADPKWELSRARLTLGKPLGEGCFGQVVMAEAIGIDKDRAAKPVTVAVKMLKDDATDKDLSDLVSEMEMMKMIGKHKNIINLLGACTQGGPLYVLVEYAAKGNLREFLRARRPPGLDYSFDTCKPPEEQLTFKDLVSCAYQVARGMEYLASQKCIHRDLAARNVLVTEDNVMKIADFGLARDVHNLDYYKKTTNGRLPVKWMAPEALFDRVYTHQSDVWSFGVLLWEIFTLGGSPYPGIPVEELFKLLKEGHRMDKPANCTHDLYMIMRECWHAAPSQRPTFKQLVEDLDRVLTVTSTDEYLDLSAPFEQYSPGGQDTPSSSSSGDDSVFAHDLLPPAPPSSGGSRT

[9] = molecular target: T1, Protein cereblon/Fibroblast growth factor receptor 2; assay: PROTAC activity at CRBN/FGFR2 in human KATO III stomach cancer cell line assessed as FGFR2 degradation measured for 6 hrs in presence of MG132 by immunoblot analysis; format: cell-based
Outline: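 KATO III cells were pretreated with 1 μM proteasome inhibitor (MG132 or bortezomib), then exposed to degrader at 100 nM for 6 h. FGFR2 was read by immunoblot against β-actin loading, with ECL detection.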

[10] = molecular target: Fibroblast growth factor receptor 2 (Homo sapiens) (UniProt P21802); assay: Induction of FGFR2 receptor relocalization in human KATO III stomach cancer cell line at 100 nM measured for 3 hrs by immunofluorescence assay; format: cell-based; details: filed as activator
Outline: (§4)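 KATO III cells treated with 100 nM for 3 or 6 h, fixed in 2% formaldehyde 2 min, blocked 5% BSA 1 h, anti-FGFR2 overnight, Alexa Fluor 488 secondary 1 h, DAPI 10 min; imaged by fluorescence microscopy.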

[11] = Hepatotoxicity in ICR mouse assessed as effect on ALT level at 20 mg/kg, po measured for 30 days; format: toxicity, organism-based; details: in vivo, 720 h, time 30 day
Outline: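 ICR mice given 20 mg/kg/day orally for 30 days (n = 6), vehicle controls; mortality and clinical signs checked daily, then AST/ALT and creatinine, organ weights, haematology and H&E of heart, liver, spleen, lung, kidney.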

[12] = molecular target: T1, Protein cereblon/Fibroblast growth factor receptor 2; assay: PROTAC activity at CRBN/FGFR2 in human KATO III stomach cancer cell line assessed as FGFR2 degradation measured for 6 hrs by immunoblot analysis; format: cell-based
Outline: (§5)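 KATO III cells treated for 6 h at the stated concentrations, added from 10 mM DMSO stocks (final DMSO below 0.5%). Cells were washed with PBS and lysed in 2× loading buffer, then run on SDS-PAGE and blotted to PVDF. Anti-FGFR2 was applied overnight at 4 °C, with ECL detection. FGFR2 was expressed as FGFR2/β-actin, normalized to DMSO-treated cells, from three independent biological experiments.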

[13] = Toxicity in ICR mouse assessed as change in spleen weight at 20 mg/kg, po measured for 30 days; format: organism-based; details: in vivo, 720 h, time 30 day; outline: as §3
[14] = Tmax in Sprague-Dawley rat at 3 mg/kg, iv measured at 0.083 to 24 hrs by LC-MS/MS analysis; format: ADME, organism-based; details: in vivo, time 0.083-24 hrs
Outline: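 Male Sprague Dawley rats received a single dose of 3 mg/kg i.v. or 20 mg/kg p.o. Vehicle was 10% Solutol, 85% (10% HP-β-CD in saline) and 5% DMSO, adjusted to pH 9–10. Plasma was assayed by LC–MS/MS.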

SNU-16 = assay: Antitumor activity against human SNU-16 cells xenografted in BALB/c nude mouse assessed as reduction in ERK1/2 phosphorylation in tumor at 20 mg/kg, po measured at 4 hrs; format: functional, organism-based
Outline: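 Female BALB/c nude mice, 5 weeks old (20–22 g), s.c. right-flank SNU-16 implants, randomized by body weight into groups (n = 5) once tumours reached 50–100 mm3. Dosing 20 mg/kg/day intragastric in 0.5% CMC-Na for 15 d; vehicle controls. Tumour width and length measured every 2 days; tumours harvested 4 h after last dose and lysates immunoblotted for pFGFR, FGFR2, pPLCγ, pErk.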

[15] = molecular target: Fibroblast growth factor receptor 2 (Homo sapiens) (UniProt P21802); assay: Induction of FGFR2 receptor internalization in human KATO III stomach cancer cell line at 100 nM measured for 6 hrs by immunofluorescence assay; format: cell-based; details: filed as activator; outline: as §4
[16] = molecular target: T1, Protein cereblon/Fibroblast growth factor receptor 2; assay: PROTAC activity at CRBN/FGFR2 in human KATO III stomach cancer cell line at 100 nM measured for 6 hrs by Western blot analysis relative to control; format: cell-based; outline: as §5
[17] = AUC (0 to infinity) in mouse at 20 mg/kg, po measured at 0.25 to 24 hrs by LC-MS/MS analysis; details: in vivo
[18] = molecular target: T1, Protein cereblon/Fibroblast growth factor receptor 2; assay: PROTAC activity at CRBN/FGFR2 in human KATO III stomach cancer cell line assessed as FGFR2 degradation by measuring FGFR2 expression level upto 300 nM measured for 6 hrs by Western blotting analysis; format: cell-based; outline: as §1

IC50 (BaF3): 125 nM
Activity [1]: inactive
bioavailability [2]: 13.1%
half-life [3]: 88.2 min
inhibition [4]: 87%
Vd [5]: 6.23 L/kg
DC50 [7]: 11.8 nM
inhibition [8]: 71%
Activity [9]: inactive
Activity [10]: Active
Activity [12]: inactive
Tmax [14]: 4.98 min
Activity [15]: Active
Activity [16]: 77%
AUC(0-inf) [17]: 387 ng·h/mL
Activity [18]: inactive
Compound: COc1cc(OC)c(Cl)c(NC(=O)N(C)c2cc(Nc3ccc(N4CCN(C(=O)C5CCN(c6ccc7c(c6)C(=O)N(C6CCC(=O)NC6=O)C7=O)CC5)CC4)cc3)ncn2)c1Cl (stereo not given)
Activity [6]: Non-Toxic
Activity [11]: Non-Toxic
Activity [13]: Non-Toxic
Activity (SNU-16): Active
